{"data": "Measurements pooled from the literature", "target": "Serine/threonine-protein kinase pim-3 (PIM3, Homo sapiens, UniProt Q86V86)", "note": "Each line is one published result; the experiments were not run side by side."}
{"SMILES": "C#Cc1cnc(Nc2ccnc(CO)c2)nc1Nc1ccccc1S(C)(=O)=NC#N (stereo not shown)", "assay": "cell-free assay", "setting": "1 µM", "endpoint": "remaining signal", "result": "80%"}
{"SMILES": "COc1ccc2oc(-c3ccc4nc(N)oc4c3)c/c(=N\\c3ccccc3NC(=O)CCN)c2c1", "assay": "binding", "setting": "1 µM", "endpoint": "remaining binding", "result": "110%"}
{"SMILES": "CCCCC(=O)Nc1ccc(-c2ccc3ncn(CCC)c(=O)c3c2)cn1", "assay": "binding, competition with immobilised ligand", "setting": "0.5 µM", "endpoint": "remaining binding", "result": "93%"}
{"SMILES": "N#Cc1ccc(NC(=O)Nc2ccccc2)cc1", "assay": "cell-free assay, competition with immobilised ligand", "setting": "25 µM", "endpoint": "remaining binding", "result": "74%"}
{"SMILES": "C=CC(=O)N1CCC[C@@H](n2nc(-c3ccc(Oc4ccccc4)cc3)c3c(N)ncnc32)C1", "assay": "enzyme activity, inhibitor", "setting": "1 µM", "endpoint": "inhibition", "result": "0%"}
{"SMILES": "CC(C)S(=O)(=O)c1ccc2nccc(Nc3ccc4sc(C5CCCC5)nc4c3)c2c1", "assay": "enzyme activity, inhibitor", "setting": "1 µM", "endpoint": "activity vs control", "result": "104%"}
{"SMILES": "COc1ccc2[nH]c3c4[nH]c5ccc(OC)cc5c4c4c(c3c2c1)C(=O)NC4=O", "assay": "binding", "setting": "1 µM", "endpoint": "remaining binding", "result": "2.6%"}
{"SMILES": "C=CC(=O)N1CCC([C@@H]2CCNc3c(C(N)=O)c(-c4ccc(Oc5ccccc5)cc4)nn32)CC1", "assay": "enzyme activity, inhibitor", "setting": "1 µM", "endpoint": "inhibition", "result": "2%"}
{"SMILES": "C[C@H]1CC[C@H](n2c3cnccc3c3cnc(Nc4ccc5c(n4)CCN(C(=O)CO)C5)nc32)CC1", "assay": "cell-free assay", "setting": "1 µM", "endpoint": "remaining signal", "result": "31%"}
{"SMILES": "C1=C/COCc2cc(ccc2OCCN2CCCC2)Nc2nccc(n2)-c2cccc(c2)COC/1", "assay": "binding", "setting": "0.1 µM", "endpoint": "remaining binding", "result": "97%"}
